Measurements as given in PubChem BioAssay AID719 (SRMLSC, 2007).
Screen size: about 85,000 compounds; about 940 (1.1%) were called active. The entries come from a sample that favours actives as a whole. Values without a mark were called inactive.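 The calls were made as follows: active = viability at or below 50% in the single dose screen; inactive = viability above 50%.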

Experiment: antiproliferative effect on LL 47 fibroblasts – human, LL 47 cells, CellTiter-Glo luminescence, primary screen (AID 719);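 also: compound exposure lasted 72 h before the ATP readout; 100% = median luminescence of untreated cell-only wells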
Conditions: LL 47 human lung fibroblast viability, ATP luminescence; at 10 µM; stronger effect = lower value
Summary of the method: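 Assay system: human lung fibroblast line LL 47, low passage. Input: 1,150 fibroblasts seeded per well. Times: overnight cell rest, 72 h compound treatment at 37 °C. Evaluation: % viability of median cell-only signal. Technique: luminescent ATP detection, CellTiter-Glo. Control set: cell-only wells, no compound.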

| SMILES | viability |
| --- | --- |
| CCOc1ccc(NS(=O)(=O)c2ccc(OCC(=O)NCCCOC)cc2)cc1 | 40.2% (active) |
| COC(=O)c1ccc(NC(=O)C23CC4CC(C2)CC(n2cnc(Cl)n2)(C4)C3)cc1 | 96.5% |
| N=c1c2c(-c3ccccc3)c(-c3ccccc3)n(Cc3ccccc3)c2ncn1CCCO | 39% (active) |
| Cc1nc2ccccc2c(=O)n1CCCn1ccnc1 | 100% |
| CC/C(O)=N\S(=O)(=O)c1ccc(N=NN(C)C)cc1 | 97.5% |
| COc1ccc(NC(=O)CCN2CCCC2)c(OC)c1 | 104% |
| CC1CCN(C(=O)c2cc3nc(C4CC4)cc(C(F)(F)F)n3n2)CC1 | 96.3% |
| Cc1ccc(-n2c(SCC(=O)NCc3ccc4c(c3)OCO4)nnc2-c2cccnc2)c(C)c1 | 95.8% |
| CCOc1ccc2c(c1)C(c1ccc(C)cc1)=NNC(c1ccc(C)cc1)=N2 | 75.9% |
| COc1ccc(C)c(Cn2c(-c3nonc3N)nc3ccccc32)c1 | 42.2% (active) |
| CCCc1nc2sc3c(c2c(=O)n1NC(=O)CCCl)CCCC3 | 80.4% |
| CC(C)(C)C1CCc2c(sc3nc(SCC(N)=O)nc(N)c23)C1 (stereo not drawn) | 99% |
| CCOC(=O)c1sc(NC(=O)CCN2CCOCC2)c(C(=O)OCC)c1C | 80.1% |
| CCc1ccc(NC(=O)CN2C(=O)CSC2=O)cc1 | 100% |
| COc1ccc(-c2nnco2)cc1OC | 103% |
| Cc1ccc(NC(=S)NC(NC(=O)Cc2cccc3ccccc23)C(Cl)(Cl)Cl)cc1 (stereo not drawn) | 49.6% (active) |
| CCCc1[nH]nc2c1C(c1ccc(OC)c(Cn3nc(C)c(Br)c3C)c1)C(C#N)=C(N)O2 (stereo not drawn) | 95.9% |
| CCCn1c(=O)c2ccccc2n2c(SCC(=O)/C(C#N)=C(\C)N)nnc12 | 93.4% |
| Cc1cc(C)cc(N(CC(=O)N2CC=C(c3ccccc3)CC2)S(=O)(=O)c2c(C)noc2C)c1 | 95.6% |
| O=C(NCCN1CCN(Cc2ccccc2)CC1)c1cc2c(=O)[nH]c3ccccc3c2s1 | 42.8% (active) |
| OCCCN1c2ccccc2Nc2nnc(-c3ccccc3)cc21 | 89.3% |
| Cc1cc(Br)ccc1NC(=O)C1CCCO1 (stereo not drawn) | 91.1% |
| O=C(CSc1nc2cccnc2n1Cc1ccccc1)N1CCc2ccccc21 | 104% |

| SMILES | viability |
| --- | --- |
| Cc1ccc(C)c(N2C(=O)CS/C2=N\NC(=O)c2ccccc2Cl)c1 | 101% |
| CN1CCN(CCCNC(=O)c2cc3c(=O)oc4ccccc4c3s2)CC1 | 105% |
| O=C(c1cccc(S(=O)(=O)N2CCOCC2)c1)N1CCOCC1 | 104% |
| CCc1ccc2c(c1)C1(NN=C(c3ccccc3)S1)C(=O)N2 (stereo not drawn) | 32.1% (active) |
| Cc1ccc(N(Cc2ccc(C(=O)Nc3ccccc3C(=O)NCc3ccco3)cc2)S(C)(=O)=O)cc1C | 97% |
| CS(=O)(=O)n1nc(-c2ccccc2)nc1NCc1ccco1 | 105% |
| Cc1cccc2nc(CSc3nc4[nH]ncc4c(=O)n3-c3cccc(Cl)c3)cc(=O)n12 | 68.1% |
| Cc1ccc(CN(C(=O)c2sc3ccccc3c2Cl)C2CCS(=O)(=O)C2)cc1 (stereo not drawn) | 89.4% |
| O=C(Nc1cccc(NC(=O)c2ccco2)c1)c1cnccn1 | 103% |
| C/C(=N\NC(=O)c1ccc(C)cc1)C1C(=O)c2ccccc2C1=O | 103% |
| CC(c1ccco1)N(C(=O)Nc1ccccc1)C1CCCCC1 (stereo not drawn) | 97.3% |
| CCCNC(=O)CN(Cc1ccccc1F)S(=O)(=O)c1ccc(C)cc1 | 105% |
| Cc1ccc(-n2c(CNc3ccc(F)cc3)nnc2SCC(=O)N2CCOCC2)cc1 | 2.59% (active) |
| COc1ccc(Br)cc1CN1CCN(C(=O)c2cccc(OC)c2OC)CC1 | 94.1% |
| CC(=O)c1sc(NC(=O)c2ccc(C)cc2)nc1C | 105% |
| CCOc1ccccc1NC(=O)C1CCCN(C(=O)Nc2ccccc2)C1 (stereo not drawn) | 106% |
| Cc1ccccc1-n1c(C)cc(/C=C2\NC(=O)NC2=O)c1C | 77.2% |
| COc1cccc(NC(=O)CN(C)S(=O)(=O)c2ccc(C)cc2)c1 | 93.1% |
| CCOC(=O)c1nnn(-c2nonc2-n2cccc2)c1CN1CCC(C(=O)OCC)CC1 | 95% |
| COc1ccc(N2CCN(Cc3ccc(Br)s3)CC2)cc1 | 100% |
| Clc1cccc(N=C2NN=C(c3ccc4c(c3)OCCO4)CS2)c1 | 101% |
| COc1ccc(NC(=O)/C(Cl)=C(/Cl)S(=O)Cc2ccc(C)cc2)cn1 (stereo not drawn) | 1.6% (active) |
| CCOC(=O)N1CCN(C(=O)c2n[nH]c(=O)c3ccccc23)CC1 | 97.5% |

| SMILES | viability |
| --- | --- |
| C/C=C/C(=O)Nc1nnc(C(C)C)s1 | 103% |
| COc1ccccc1-n1nnnc1S(=O)(=O)Cc1ccc(Cl)cc1 | 25% (active) |
| CC(C)C(=O)NC(NC(=S)NC1CCS(=O)(=O)C1)C(Cl)(Cl)Cl (stereo not drawn) | 104% |
| Cc1nc(Nc2ccc3c(c2)OCCO3)c2nnn(Cc3ccccc3Cl)c2n1 | 98.4% |
| CCOC(=O)c1c(NC(=O)CCl)sc(C(=O)N(CC)CC)c1C | 28% (active) |
| c1ccc(-c2nc(NCc3ccco3)c3ccccc3n2)cc1 | 95.9% |
| CCOc1ccc(NC(=O)C2CCCN(C(=O)Nc3ccccc3)C2)cc1 (stereo not drawn) | 105% |
| C=CCO/N=C(\C)c1c(O)c(C)c(-c2ccccc2)n(-c2ccccc2)c1=O | 99.4% |
| Cc1nc(NC(=O)CN(C)S(=O)(=O)c2ccc(Cl)cc2)sc1C | 98.6% |
| CCOC(=O)c1sc(C)c2c1NC(C)(c1cccc3ccccc13)NC2=O (stereo not drawn) | 78.7% |
| Cc1ccc(/C=N/NC(=O)C2=NNC(c3ccccc3)(c3ccccc3)C2)c(O)c1 | 19.2% (active) |
| COc1ccccc1-c1nc(C#N)c(N2CCC(C(N)=O)CC2)o1 | 89.3% |
| O=C(C(NS(=O)(=O)c1cccc2nsnc12)c1ccccc1)N1CCN(c2ccccc2)CC1 (stereo not drawn) | 94.9% |
| O=C(CCN1C(=O)c2ccccc2C1=O)NCCN1CCOCC1 | 104% |
| Cc1ccc(S(=O)(=O)NCCN2CCOCC2)cc1C | 108% |
| COc1ccc(Nc2ncc(C(=O)N3CCN(c4ccccc4OC)CC3)c3ccccc23)cc1 | 100% |
| Cc1cc(=O)oc2cc(OCC3CC(c4ccccc4Cl)=NO3)ccc12 (stereo not drawn) | 47.8% (active) |
| Cc1ccc(NC(=O)N2CCC(c3nc4c(nnn4Cc4c(F)cccc4Cl)c(=O)[nH]3)CC2)cc1 | 95% |
| Cc1cc(NC(=O)CSc2nc(C(C)C)nc3sc4c(c23)CCC(C)C4)no1 (stereo not drawn) | 10.9% (active) |
| CCC(c1nnnn1C(C)(C)C)N(Cc1cc2cccc(C)c2n2nnnc12)C1CCCC1 (stereo not drawn) | 95.7% |
| CC1CN(S(=O)(=O)c2ccccc2)C(C)CN1S(=O)(=O)c1ccccc1 (stereo not drawn) | 93.9% |
| CCOC(=O)N1CCN(C(=O)c2nn(-c3ccc(C)cc3)c(=O)c3c2c2ccccc2n3C)CC1 | 19.7% (active) |
